What was measured:
[1] = target: Cannabinoid receptor 1 (Homo sapiens, UniProt P21554); test: Displacement of [3H]CP55940 from human cannabinoid CB1 receptor expressed in CHO-K1 cells by liquid scintillation counting; format: cell-based
[2] = target: T1, Cannabinoid receptor 2 (Homo sapiens, UniProt P34972); test: Displacement of [3H]CP55940 from human cannabinoid CB2 receptor expressed in CHO-K1 cells by liquid scintillation counting; format: cell-based
[3] = target: T1, Cannabinoid receptor 2; test: Partial agonist activity at human cannabinoid CB2 receptor expressed in CHO-K1 cells assessed as [S35]GTPgammaS binding by scintillation counting; format: functional, cell-based
Method in brief: (§1)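 CB2 membranes held on ice with […] and 0.1 nM [35S]-GTPγS in buffer with 0.5% fatty-acid-free BSA. GF/B filtration, washing in ice-cold 50 mM Tris-HCl pH 7.4 with 0.1% BSA, then scintillation counting. Specific binding is signal minus the excess-GTPγS residual. Three independent experiments in triplicate.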

[4] = target: T1, Cannabinoid receptor 2; test: Partial agonist activity at human cannabinoid CB2 receptor expressed in CHO-K1 cells assessed as [S35]GTPgammaS binding by scintillation counting relative to vehicle treated control; format: functional, cell-based
Method in brief: as §1, with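 “BSA. Reaction started by adding compound, vehicle or CP55940.” for “BSA.”, “residual. Results given as % of vehicle control.” for “residual.”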

Chain of Cannabinoid receptor 1 (P21554 whole entry): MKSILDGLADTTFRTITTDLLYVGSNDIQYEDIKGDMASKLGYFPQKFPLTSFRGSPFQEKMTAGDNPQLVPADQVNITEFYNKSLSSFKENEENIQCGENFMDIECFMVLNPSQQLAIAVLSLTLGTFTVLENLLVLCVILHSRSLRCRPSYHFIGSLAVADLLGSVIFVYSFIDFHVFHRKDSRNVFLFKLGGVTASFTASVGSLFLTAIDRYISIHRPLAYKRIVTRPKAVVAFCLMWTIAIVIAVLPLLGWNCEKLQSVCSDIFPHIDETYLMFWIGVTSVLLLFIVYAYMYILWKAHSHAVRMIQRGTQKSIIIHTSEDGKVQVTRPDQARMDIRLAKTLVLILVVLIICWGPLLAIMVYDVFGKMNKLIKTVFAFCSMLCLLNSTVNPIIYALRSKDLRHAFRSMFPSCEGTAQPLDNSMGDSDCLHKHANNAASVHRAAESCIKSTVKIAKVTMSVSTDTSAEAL
T1 sequence (P34972 whole entry): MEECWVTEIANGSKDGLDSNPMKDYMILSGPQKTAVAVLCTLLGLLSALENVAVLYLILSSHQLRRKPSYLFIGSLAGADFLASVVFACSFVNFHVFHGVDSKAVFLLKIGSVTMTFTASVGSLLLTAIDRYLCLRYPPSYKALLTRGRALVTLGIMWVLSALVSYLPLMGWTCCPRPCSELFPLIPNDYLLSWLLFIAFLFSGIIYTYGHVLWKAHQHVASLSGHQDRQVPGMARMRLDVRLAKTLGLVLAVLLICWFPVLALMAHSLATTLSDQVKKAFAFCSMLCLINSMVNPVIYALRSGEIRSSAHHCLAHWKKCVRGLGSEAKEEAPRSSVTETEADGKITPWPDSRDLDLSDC

Compound | Ki [1] | Ki [2] | EC50 [3] | Emax [4]
CCc1cc2c(cc1O)OC(C)(C)C1=C2C[C@H](C)CC1 | > 10 µM | > 10 µM | – | –
CCCCCc1cc(O)c2c(c1)OC1=C(CC[C@@H](C)C1)C2(C)C | 1.1 µM | 0.47 µM | 0.93 µM | 152%
C[C@@H]1CCC2=C(C1)c1ccc(O)cc1OC2(C)C | > 10 µM | > 10 µM | – | –
CCCCCc1cc(O)c2c(c1)OC1=C(CC[C@H](C)C1)C2(C)C | 2.1 µM | 0.18 µM | 0.82 µM | 167%
CCc1cc2c(cc1O)OC1=C(CC[C@@H](C)C1)C2(C)C | > 10 µM | 0.51 µM | – | –
Cc1c(O)ccc2c1OC1=C(CC[C@@H](C)C1)C2(C)C | > 10 µM | 1 µM | – | –
C[C@@H]1CCC2=C(C1)Oc1cc(O)ccc1C2(C)C | > 10 µM | 4.2 µM | – | –
Cc1c(O)ccc2c1OC(C)(C)C1=C2C[C@H](C)CC1 | > 10 µM | > 10 µM | – | –
CCCCCc1cc(O)c2c(c1)OC(C)(C)C1=C2C[C@@H](C)CC1 | – | – | – | 146%
CCCCCc1cc(O)c2c(c1)OC(C)(C)C1=C2C[C@H](C)CC1 | – | – | – | 133%
Cc1cc(O)c2c(c1)OC1=C(CC[C@@H](C)C1)C2(C)C | > 10 µM | > 10 µM | – | –
Cc1cc(O)c2c(c1)OC(C)(C)C1=C2C[C@H](C)CC1 | 1 µM | 0.66 µM | – | –

— ChEMBL document CHEMBL3351653, “One-pot heterogeneous synthesis of Δ(3)-tetrahydrocannabinol analogues and xanthenes showing differential binding to CB(1) and CB(2) receptors” (Eur J Med Chem, 2014)
